Measurements taken from ChEMBL document CHEMBL1156917, “Stereoselective synthesis of desloratadine derivatives as antagonist of histamine” (Bioorg Med Chem, 2010).

Tests used:
Format in all cases: functional, tissue-based
[1] = molecular target: Histamine H1 receptor (Cavia porcellus) (UniProt P31389); assay: Antagonist activity at histamine H1 receptor in Dunkin-Hartley guinea pig ileum assessed as inhibition of histamine-induced contractions at 3 umol/L; conditions: at 3 µM
In short: (§1)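 Ileum segments (2 cm) were taken from stunned animals and mounted in an organ bath under 1 g initial load. The bath held Tyrode's solution at 37 °C, continuously oxygenated. After 20 min stabilization, noncumulative submaximal histamine stimuli were given. Isometric contractions were recorded without compound and after 3-5 min incubation with compound.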

[2] = molecular target: Histamine H1 receptor (Cavia porcellus) (UniProt P31389); assay: Antagonist activity at histamine H1 receptor in Dunkin-Hartley guinea pig ileum assessed as inhibition of histamine-induced contractions at 30 umol/L; conditions: at 30 µM; in short: as §1
[3] = molecular target: Histamine H1 receptor (Cavia porcellus) (UniProt P31389); assay: Antagonist activity at histamine H1 receptor in Dunkin-Hartley guinea pig ileum assessed as inhibition of histamine-induced contractions at 10 umol/L; conditions: at 10 µM; in short: as §1

Chain of Histamine H1 receptor (Cavia porcellus) (P31389 whole entry): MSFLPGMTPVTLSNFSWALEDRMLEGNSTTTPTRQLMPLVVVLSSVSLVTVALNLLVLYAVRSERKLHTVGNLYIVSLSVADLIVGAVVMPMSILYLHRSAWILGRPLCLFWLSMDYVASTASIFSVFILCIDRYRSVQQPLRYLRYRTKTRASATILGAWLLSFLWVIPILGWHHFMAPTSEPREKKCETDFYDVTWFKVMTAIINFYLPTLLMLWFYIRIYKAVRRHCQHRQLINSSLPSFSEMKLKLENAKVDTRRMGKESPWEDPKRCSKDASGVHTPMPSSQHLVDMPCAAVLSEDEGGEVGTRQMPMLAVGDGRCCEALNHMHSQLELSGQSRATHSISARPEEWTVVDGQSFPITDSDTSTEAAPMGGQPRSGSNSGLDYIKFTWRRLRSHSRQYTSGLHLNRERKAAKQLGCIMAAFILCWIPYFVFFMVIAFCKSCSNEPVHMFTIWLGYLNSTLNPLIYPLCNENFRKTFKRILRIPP

Row | Compound | inhibition [1] [%] | inhibition [2] [%] | inhibition [3] [%]
1 | COc1ccccc1/C=C1\OC(=O)C=C1CN1CCC(=C2c3ccc(Cl)cc3CCc3cccnc32)CC1 | 29.4 | 87.8 | 59.2
2 | COc1cc(/C=C2\OC(=O)C=C2CN2CCC(=C3c4ccc(Cl)cc4CCc4cccnc43)CC2)cc(OC)c1OC | 4.23 | 52.8 | 32.9
3 | COc1ccccc1C(O)C1OC(=O)C=C1CN1CCC(=C2c3ccc(Cl)cc3CCc3cccnc32)CC1 (configuration not stated) | 40.8 | 74.1 | 61.5
4 | Clc1ccc2c(c1)CCc1cccnc1C2=C1CCNCC1 | 47.4 | 80.4 | 77.7
5 | CS(=O)(=O)c1ccc(/C=C2\OC(=O)C=C2CN2CCC(=C3c4ccc(Cl)cc4CCc4cccnc43)CC2)cc1 | 12.4 | 71.9 | 50.4
6 | O=C1C=C(CN2CCC(=C3c4ccc(Cl)cc4CCc4cccnc43)CC2)/C(=C/c2ccc(Cl)cc2)O1 | 37 | 66.7 | 51.3
7 | O=C1C=C(CN2CCC(=C3c4ccc(Cl)cc4CCc4cccnc43)CC2)/C(=C/c2ccc(F)cc2)O1 | 6.99 | 30.6 | 19
8 | O=C1C=C(CN2CCC(=C3c4ccc(Cl)cc4CCc4cccnc43)CC2)CO1 | 33.4 | 94.8 | 79
9 | O=C1C=C(CN2CCC(=C3c4ccc(Cl)cc4CCc4cccnc43)CC2)C(C(O)c2ccccc2)O1 (configuration not stated) | 42.7 |  | 
10 | CN(C)c1ccc(/C=C2\OC(=O)C=C2CN2CCC(=C3c4ccc(Cl)cc4CCc4cccnc43)CC2)cc1 | 61.6 | 82.3 | 77.6
11 | O=C1C=C(CN2CCC(=C3c4ccc(Cl)cc4CCc4cccnc43)CC2)/C(=C/c2ccc(O)cc2)O1 | 3.54 | 65.6 | 41
12 | CCOC(=O)N1CCC(=C2c3ccc(Cl)cc3CCc3cccnc32)CC1 | 15.7 | 64.7 | 33.4
13 | COc1cc(/C=C2\OC(=O)C=C2CN2CCC(=C3c4ccc(Cl)cc4CCc4cccnc43)CC2)ccc1O | 4.67 | 62.6 | 42.5
